Test results from ChEMBL document CHEMBL1821628, “Anti-inflammatory endiandric acid analogues from the roots of Beilschmiedia tsangii” (J Nat Prod, 2011).

What was measured:
[1] = biological target: T1, Nitric oxide synthase, inducible (Mus musculus) (UniProt P29477); experiment: Inhibition of iNOS in mouse RAW264.7 cells assessed as anti-inflammatory activity by measuring inhibition of LPS-induced nitric oxide production at 100 uM after 24 hrs; assay type: cell-based
T1 sequence (whole entry): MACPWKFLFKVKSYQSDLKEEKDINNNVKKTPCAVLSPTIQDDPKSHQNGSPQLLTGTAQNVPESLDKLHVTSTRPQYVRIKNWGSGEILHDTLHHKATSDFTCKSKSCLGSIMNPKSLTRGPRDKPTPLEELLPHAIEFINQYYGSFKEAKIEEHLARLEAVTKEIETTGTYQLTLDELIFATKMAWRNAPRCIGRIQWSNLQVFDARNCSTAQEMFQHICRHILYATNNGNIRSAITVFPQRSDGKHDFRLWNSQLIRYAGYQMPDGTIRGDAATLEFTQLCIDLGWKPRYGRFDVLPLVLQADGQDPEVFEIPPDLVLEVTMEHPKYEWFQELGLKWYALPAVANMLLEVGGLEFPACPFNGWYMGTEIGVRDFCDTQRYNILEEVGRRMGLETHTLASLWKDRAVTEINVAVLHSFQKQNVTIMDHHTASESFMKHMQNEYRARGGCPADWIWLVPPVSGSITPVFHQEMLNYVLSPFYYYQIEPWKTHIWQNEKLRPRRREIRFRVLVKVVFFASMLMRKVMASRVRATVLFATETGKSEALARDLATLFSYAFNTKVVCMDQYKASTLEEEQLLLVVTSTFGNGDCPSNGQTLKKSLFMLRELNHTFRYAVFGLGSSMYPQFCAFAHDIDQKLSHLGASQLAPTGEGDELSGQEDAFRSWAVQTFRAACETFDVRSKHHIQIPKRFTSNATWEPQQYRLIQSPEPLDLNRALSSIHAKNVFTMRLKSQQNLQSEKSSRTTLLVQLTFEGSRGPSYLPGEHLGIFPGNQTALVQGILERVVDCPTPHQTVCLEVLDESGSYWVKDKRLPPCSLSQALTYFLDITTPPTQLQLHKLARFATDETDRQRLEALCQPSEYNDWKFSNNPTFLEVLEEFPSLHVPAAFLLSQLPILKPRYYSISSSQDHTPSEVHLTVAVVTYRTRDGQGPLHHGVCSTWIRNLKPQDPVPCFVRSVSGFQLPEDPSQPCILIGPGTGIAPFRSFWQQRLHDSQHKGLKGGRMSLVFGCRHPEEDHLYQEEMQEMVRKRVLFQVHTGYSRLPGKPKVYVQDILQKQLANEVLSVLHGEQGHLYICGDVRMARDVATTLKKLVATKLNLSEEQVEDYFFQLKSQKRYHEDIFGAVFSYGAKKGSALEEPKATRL
Method in brief: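 RAW 264.7 murine macrophages grown to confluence over 24 h, then held 4 h in serum-free DMEM. Compounds or vehicle (0.1% DMSO) were added with or without LPS (200 ng/mL) for 24 h. Supernatant nitrite was measured by Griess reagent, 10 min at room temperature, A550, against a sodium nitrite standard curve. Results are % inhibition versus vehicle plus LPS; Emax is taken at 100 μM; mean ± SE.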

[2] = biological target: T2, Nitric oxide synthase, inducible (Mus musculus, UniProt P29477); conditions: raw264.7
T2 sequence (P29477 whole entry): T1 sequence (whole entry)

SMILES: COc1cc(C(=O)O[C@@H](c2cc(OC)c(OC)c(OC)c2)[C@H](C)C(C)=O)cc(OC)c1OC [TSANGIN C]
- Emax [1]: 85.5%
- IC50 [2]: 51.4 µM

SMILES: N=C(N)NN [PIMAGEDINE]
- IC50 [2]: 26.5 µM

SMILES: O=C(O)[C@H]1[C@H]2C=C[C@@H]3[C@@H]1C[C@H]1[C@H](CCCc4ccc5c(c4)OCO5)[C@@H]2[C@@H]31 (relative stereo)
- Emax [1]: 77.9%
- IC50 [2]: 58.2 µM

SMILES: N=C(NCCC[C@H](N)C(=O)O)N[N+](=O)[O-] [NITROARGININE]
- Emax [1]: 43.7%
- IC50 [2]: 152 µM

SMILES: CC(C)CNC(=O)[C@H]1[C@H]2C=C[C@@H]3[C@@H]1C[C@H]1[C@H](CCCc4ccc5c(c4)OCO5)[C@@H]2[C@@H]31 (relative stereo)
- Emax [1]: 72.1%
- IC50 [2]: 16.4 µM

SMILES: O=C(O)[C@@H]1C=C[C@@H]2C[C@H]3[C@H](CCCc4ccc5c(c4)OCO5)[C@H]4C=C[C@@H]1[C@@H]2[C@H]43 (relative stereo) [TSANGIBEILIN A]
- Emax [1]: 96.9%
- IC50 [2]: 49.6 µM

SMILES: COc1cc([C@@H]2O[C@@H](c3cc(OC)c4c(c3)OCO4)[C@H](C)[C@H]2C)cc(OC)c1OC (relative stereo)
- Emax [1]: 63.4%
- IC50 [2]: 49 µM

SMILES: COc1cc([C@@H]2O[C@@H](c3cc(OC)c4c(c3)OCO4)[C@H](C)[C@H]2C)cc(O)c1OC (relative stereo) [BEILSCHMINOL A]
- Emax [1]: 86.6%
- IC50 [2]: 51.5 µM

SMILES: O=C(O)/C=C/[C@H]1[C@@H]2C=C[C@@H]3[C@H]1C[C@H]1[C@H](CCCCCc4ccc5c(c4)OCO5)[C@H]2[C@@H]31 (relative stereo)
- Emax [1]: 91.4%
- IC50 [2]: 39.6 µM

SMILES: CC(C)CNC(=O)[C@@H]1C=C[C@@H]2C[C@H]3[C@H](Cc4ccc5c(c4)OCO5)[C@H]4C=C[C@@H]1[C@@H]2[C@H]43 (relative stereo) [ENDIANDRAMIDE A]
- Emax [1]: 97.3%
- IC50 [2]: 9.59 µM

SMILES: O=C(O)[C@@H]1C=C[C@@H]2C[C@H]3[C@H](Cc4ccc5c(c4)OCO5)[C@H]4C=C[C@@H]1[C@@H]2[C@H]43 (relative stereo) [TSANGIBEILIN B]
- Emax [1]: 96.1%
- IC50 [2]: 42.3 µM

SMILES: COc1cc([C@@H]2O[C@@H](c3cc(OC)c4c(c3)OCO4)[C@H](C)[C@H]2C)cc2c1OCO2 (relative stereo)
- Emax [1]: 65.6%
- IC50 [2]: 52.5 µM
